The values that follow come from ChEMBL document CHEMBL1150425, “Parallel one-pot synthesis and structure-activity relationship study of symmetric formimidoester disulfides as a novel class of potent non-nucleoside HIV-1 reverse transcriptase inhibitors” (Bioorg Med Chem, 2008).

Molecules are shown by their SMILES. The source made the active and inactive calls. The calls are words filed in the database; no cut-off is given here.

In data set [1] the target is Human immunodeficiency virus type 1 reverse transcriptase (Human immunodeficiency virus 1, UniProt Q72547). As to the kind of experiment: Inhibition of HIV1 virion-associated reverse transcriptase.
A short description of data set [2]: Selectivity index, ratio of CC50 for human MT4 cells to EC50 for HIV1 cells. The format is toxicity, cell-based. As to conditions: read-out: Ratio CC50/EC50. Summed up:
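Ratio of CC50 (mock-infected MT-4 viability, MTT) to EC50 (50% protection of MT-4 cells from HIV-1 cytopathogenicity, MTT), both taken from the same parallel cell-based run.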

Data set [3] deals with Human immunodeficiency virus 1. As to the kind of experiment: Antiviral activity against HIV1 with reverse transcriptase Y181C mutation. The data set is classed as functional, organism-based. Summed up:
(§1)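 MT-4 cells infected with the mutant HIV-1 strain; protection from virus-induced cytopathogenicity read by MTT. EC50 is the concentration (µM) giving 50% protection. Cytotoxicity was assayed in parallel on mock-infected MT-4 cells by MTT. Triplicate samples.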

Data set [4] can be described thus: Cytotoxicity against human MT4 cells by MTT method. The data set is classed as cell-based. Summed up:
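Mock-infected MT-4 cells, run in parallel with the antiviral test; CC50 = concentration reducing viability by 50%, read by MTT. Triplicate samples.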
Background: Tetrazolium assays rely on reduction of a dye to a coloured formazan, in cell work by metabolically active cells.

Data set [5] concerns Human immunodeficiency virus 1. In words: Antiviral activity against HIV1 in MT4 cells assessed as reduction of virus induced cytopathogenicity by MTT method. The data set is classed as functional, organism-based. The note with it: Human immunodeficiency virus 1, MT4. The procedure, abridged: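 MT-4 cells infected with wild-type HIV-1; EC50 = concentration giving 50% protection of cells from virus-induced cytopathogenicity, viability read by MTT. Triplicate samples.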
In general terms: Cytopathic effects are the visible damage that an infection or toxin causes in cultured cells.

Data set [6] has as its system Human immunodeficiency virus 1. As to the kind of experiment: Antiviral activity against HIV1 with reverse transcriptase K103R mutation. The format is functional, organism-based. Summed up:
as §1

Broadly, the IC50 is the concentration that inhibits the measured activity by half. The compound `S=C(NCCc1ccccn1)Nc1ccc(Br)cn1` [TROVIRDINE] displayed an IC50 in data set [1] of 1.06 µM. Moreover, the selectivity ratio in data set [2] amounted to 3000.

One may read the EC50 as the concentration giving half of the maximal effect. One may read the CC50 as the concentration that lowers cell viability or growth by half. A higher CC50 goes with lower toxicity to the cells. In the case of `Cc1cc(Br)ccc1/N=C(\OCCN1C(=O)c2ccccc2C1=O)SS/C(=N/c1ccc(Br)cc1C)OCCN1C(=O)c2ccccc2C1=O`, the EC50 in data set [3] is 35 µM; in data set [5], 1.8 µM. In addition, the selectivity ratio in data set [2] is 44. This compound returned a cytotoxic concentration (CC50) in data set [4] of 80 µM. The outcome in data set [6] was inactive.

For `O=C1c2ccccc2C(=O)N1CCO/C(=N\c1ccc([N+](=O)[O-])cc1)SS/C(=N/c1ccc([N+](=O)[O-])cc1)OCCN1C(=O)c2ccccc2C1=O`, the 50% effective concentration (EC50) in data set [3] was determined as 57 µM; in data set [5], 0.07 µM; in data set [6], 62 µM. Further, the selectivity ratio in data set [2] was more than 1430. In data set [4], the CC50 was more than 100 µM.

The compound `O=C1c2ccccc2C(=O)N1CCO/C(=N\c1ccc(Br)cc1)SS/C(=N/c1ccc(Br)cc1)OCCN1C(=O)c2ccccc2C1=O` showed an IC50 in data set [1] of 0.74 µM. In addition, in data set [2], the selectivity ratio was 4200. Further, the half-maximal cytotoxic concentration (CC50) in data set [4] was found to be 42 µM. The concentration giving a half-maximal response (EC50) in data set [5] is 0.01 µM.
